Test results from ChEMBL document CHEMBL4513216, “Probing the Open Global Health Chemical Diversity Library for Multistage-Active Starting Points for Next-Generation Antimalarials” (ACS Infect Dis, 2020).

assay: Toxicity liver stage against HepG2, at 10uM; assay type: cell-based; set-up: test concentration 10 uM, cell line HepG2-A16-CD81EGFP; conditions: human, HepG2-A16-CD81EGFP cells; read-out: INHIBITION
How it was run: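 Uninfected HepG2-A16-CD81EGFP cells, 3 × 10^3 per well, 1536-well, plated on prespotted compound at 10 μM final, parasite-free screening media added to match infected plates; puromycin 10 μM positive, DMSO 0.5% negative; run in parallel with 48 h PbLuc assay at 37 °C, 5% CO2; viability by CellTiter-Glo luminescence, normalized to controls.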

Structure (SMILES) | cytotoxicity at 10 µM [%]
Cc1nc(Cn2cc(I)cc(C)c2=O)oc1C | 0.939
N#Cc1cc(F)c(NCCc2cccnc2)c(F)c1 | -68.5
CCC(CC)c1cc(C(=O)N2CCN(C(C#N)C(C)C)CC2)on1 (configuration not stated) | 1.87
Cc1ncc(-c2ccnc(N3CCCCCC3)n2)c(-c2cccnc2)n1 | 6.21
CCNC(=O)Nc1ccc2c(ccn2CC(=O)N(CC)CC)c1 | -0.421
O=C(COC[C@@]12CCC[C@@H]1CN(C1CCC1)C2)N1CCCC1 | -110
CC(C)n1c(C2CCCN(CC(=O)NC3CC3)C2)nc2ccccc21 (configuration not stated) | -5.54
CC(Cn1cccn1)NCc1csc(-c2ccccc2)n1 (configuration not stated) | -13.4
Cc1nc(N2CCOCC2)nc2c1CCN(C(=O)N1CCCC1)CC2 | 0.64
CC(C(=O)Nc1cccc(C(F)(F)F)c1)N(C)CCN1CCOCC1 (configuration not stated) | 9.54
CCc1ccc(C(=O)NCc2ccnc(C)n2)cc1 | -4.91
CCN(c1ccsc1C(=O)N1CCCCC1)S(=O)(=O)c1ccccc1 | 9.78
CC(=O)N1CCOC(c2c(C(=O)NC(C)(C)C)sc3ccccc23)C1 (configuration not stated) | 8
CSc1nc2ccsc2c(=O)n1CC(=O)N(C)C1CCCCC1 | 0.773
Cc1nc2c(c(NC(C)c3nnn[nH]3)n1)Cc1ccccc1OC2 (configuration not stated) | 1.07
O=C(NCC(O)c1cccs1)c1cccc(Cl)c1 (configuration not stated) | -17.8
CN(CCc1nc(-c2cccc(Cl)c2)no1)CCn1cccn1 | 8.86
Cc1cnn(CC(=O)N2CCC(c3ccn4nccc4n3)CC2)c1 | 3.24
CC(C)Oc1ccc(C(=O)N2CCCC2c2cnn(C)c2)cn1 (configuration not stated) | -6.37
CCOC(=O)Cn1cnc2nc3n(c2c1=O)CCC3 | -2.06
Cc1nc(CN(C)C(=O)Nc2cccc(COC(C)C)c2)no1 | 8.45
CCOC(=O)c1n[nH]cc1CN1CCOC(Cc2ccc(F)cc2)C1 (configuration not stated) | -3.92
COCCn1ccc(NC(=O)Nc2cccnc2)n1 | -12.3

Structure (SMILES) | cytotoxicity at 10 µM [%]
Cc1c(C[S+](C)[O-])cccc1NC(=O)c1cc(Cl)ccn1 (configuration not stated) | 9.41
CSCCN1CCN(c2nc(N)ncc2C)CC1 | 1.54
COCc1nn(CC2CC2)c2c1CN(C(=O)c1ccno1)CC2 | 10.4
CN1CCC2(CC1)CCN(C(=O)c1onc3ccccc13)C2 | -9.14
Cn1cc(-c2csc(N3CCOCC3)n2)cn1 | 0.469
CCc1nnsc1C(=O)N(C)Cc1ccc(C)o1 | -46.5
Cc1nc(C)n(C2CCCN(C(=O)c3ccc(NC4CC4)nc3)C2)n1 (configuration not stated) | -3.36
Cc1nn(C)cc1CC(C#N)C(=O)Nc1cccc(O)c1 (configuration not stated) | 2.8
O=C1CO[C@H]2CN(S(=O)(=O)c3ccccc3)C[C@H]2N1Cc1ccccc1 | -1.69
OC(CNc1nc(C2CCCC2)nc2c1CCNCC2)C(F)(F)F (configuration not stated) | -4.78
Cc1cc(N(C)C)nc(NCCn2cccn2)n1 | 5.65
O=C(C1CC(=O)N(c2n[nH]c3cc(Br)ccc23)C1)N1CCOCC1 (configuration not stated) | -3.27
c1cc2nc(C3CCN(CC4CC4)CC3)nn2cc1N1CCCC1 | -8.13
O=c1cc(CN2CCCC2)nc2n1CCCN(CC1CC1)C2 | -111
CN(C)c1cccc(C(=O)N2CCCSCC2CN2CCCC2)c1 (configuration not stated) | 7.03
COc1ccc(C(=O)Nc2cnn(CCN3CCOCC3)c2)c(O)c1 | -3.92
Cc1ccc(NC(=O)c2nc3c(s2)CCCN3C(C)C)cn1 | 0.93
CCNc1cc2c(nn1)CCN(C(=O)c1ccnc(-n3ccnc3)c1)C2 | -3.01
O=C(CN1CC(c2nc(-c3ccco3)no2)C1)NCC1CCCO1 (configuration not stated) | 2.21
COc1cc(OC)cc(-c2cc(CN)nc3ccnn23)c1 | -0.945
COc1cccc2c3c(c(=O)[nH]c12)CCO3 | 5.57
Cc1cccc(S(=O)(=O)N2C[C@@H]3C[C@@H](c4nnc(C)[nH]4)O[C@@H]3C2)c1 | 9.59
O=C(NCC1(CO)CC1)c1ccccc1C(F)(F)F | 4

Structure (SMILES) | cytotoxicity at 10 µM [%]
N#Cc1cn(CCCN2CCc3ccccc32)c(=O)[nH]c1=O | 6.48
CCn1cc(C(=O)N2C[C@H]3CC(Oc4ccccc4)C[C@H]3C2)cn1 (some centres not stated) | 5.75
CN1C[C@@H](n2cnc(-c3ccccc3)c2-c2c[nH]cn2)C[C@H]1C(=O)O | 0.791
O=C(C1CC(=O)N(C2CC2)C1)N1CCN(CCn2cccc2)CC1 (configuration not stated) | -12
COCc1ncn2c1CN(C(=O)Nc1cccc(OC)c1)CC2 | 12.7
CCO[C@@H]1CN(Cc2scnc2C)[C@@H]2CCCO[C@@H]21 | -151
NC(=O)C1CCN(Cn2nc(-c3ccccc3)oc2=O)CC1 | -16.8
CC(C)CN1CCC2(CC(C(=O)NCc3cccnc3)=NO2)C1 (configuration not stated) | -5.99
Cn1cc(C2CCCN2C(=O)CCCOc2ccccc2F)cn1 (configuration not stated) | 0.2
O=C1[C@@H]2CCN(Cc3ccccn3)C[C@@H]2OCCN1c1ccccc1 | -73.7
Cc1cc(C)cc(OCCNC(=O)C(C)Sc2nncn2C)c1 (configuration not stated) | -46.3
CNc1ncc(CN(C)C(=O)CCc2[nH]nc3c2CCCC3)cn1 | 3.8
O=C(CCCc1ccc(F)cc1)N1C[C@@H](CN2CCOCC2)[C@@H](CO)C1 | -11.8
O=C(Cc1ccccc1)N1C[C@@H]2OCCN(CC3CCCO3)[C@@H]2C1 (some centres not stated) | -3.09
COc1ccc(OC)c(-n2cnnc2C)c1 | 1.24
COCCOCC(=O)Nc1ccccc1F | 14.7
COCCN1C(=O)C[C@@H]2[C@H]1CCN2C(=O)COc1ccccc1 | -0.902
CN(Cc1ccsc1)C(=O)Nc1ccc(N(C)C)nc1 | -3.08
COCC1CCCN(C(=O)c2cc(Cn3ccc4ccccc43)[nH]n2)C1 (configuration not stated) | -11.5
O=C(c1cc(COc2ccc3c(c2)OCO3)[nH]n1)N1CCOCC1 | -5.21
CN(Cc1nc(N)c2ccccc2n1)CC1CCCN1c1cccnn1 (configuration not stated) | -1.4
CCCC1(NC(=O)C(c2ccccc2C)N(C)C)CC1 (configuration not stated) | -40.4
Cc1noc(CCNC(=O)NCC(=O)NCc2ccccc2)n1 | 5.24

Structure (SMILES) | cytotoxicity at 10 µM [%]
c1cnc(-c2nc(CN3CCOC(Cn4cncn4)C3)cs2)nc1 (configuration not stated) | -15.2
CCc1cnc(C)nc1NC(CC)c1ncnn1CC (configuration not stated) | -10.2
C1CCC(c2nnc3sc(C4CCCO4)nn23)C1 (configuration not stated) | 8.61
Cc1nccc(N[C@H]2CN(CCC(=O)NC3CCCC3)C[C@@H]2C2CC2)n1 | -4.57
CC(Cn1cccn1)C(=O)N1CCCN(Cc2cscn2)CC1 (configuration not stated) | -13.2
Cc1nc2ccnn2c(C)c1CCC(=O)N1CCC(C(N)=O)CC1 | -9.26
CCc1c(C)nn(CCNC(=O)Cc2csc(C)n2)c1C | 0.129
O=C(O)c1cnc(N2CC[C@H](N3CCOCC3)[C@H](CCCO)C2)c(Cl)c1 | 4.6
O=C(c1ccncc1F)N1CCCC(c2nccn2CC2CCC2)C1 (configuration not stated) | 5.94
CS(=O)(=O)c1snnc1C1CCCN(Cc2ccncc2)C1 (configuration not stated) | -11.5
COCc1cc(O)nc(C2CCCN(Cc3cccc(OC)c3)C2)n1 (configuration not stated) | 4.97
CN(C)c1nc2n(c(=O)n1)CCN2C(=O)Nc1cccc(Cl)c1 | 8.19
OCC1CCCN1c1cc(NCc2ccccn2)ncn1 (configuration not stated) | -8.01
COc1ccc(C(=O)N2CCC(Oc3cccc(C)c3)(C(=O)O)CC2)o1 | 9.24
CN1CCC(NC(=O)c2cc(Br)cc(Cl)c2O)C1=O (configuration not stated) | -5.79
Cn1ccc(C(=O)NCc2cccc(N3CCCCC3=O)c2)cc1=O | -6.68
CO[C@H]1CO[C@@]2(CCCN(C(=O)C3=CCCCC3)C2)C1 | -9.95
CCOCC(=O)NC1(c2cccc(Cl)c2)CC1 | 3
COC1CCN(CCNC(=O)NCC(C)c2cccc(C)c2)CC1 (configuration not stated) | -4.47
CS(=O)(=O)c1cncnc1C1CCCN(C(=O)NCc2ccccc2)C1 (configuration not stated) | -0.375
O=C(c1cnn(-c2ccccc2Cl)c1)N1CCN(CCO)CC1 | -4.26
O=S(=O)(NCC1(c2cccs2)CCCC1)c1cccnc1 | -2.56
O=C(NCC1=CCCCC1)C(c1cccnc1)N1CCOCC1 (configuration not stated) | -8.4

Structure (SMILES) | cytotoxicity at 10 µM [%]
CCc1ccc2c(c1)C(CCNC(=O)Cc1ccc(F)cc1)C(=O)N2 (configuration not stated) | -44.3
CCCS(=O)(=O)N1CC(=O)N(Cc2ccccc2OC)CC(O)C1 (configuration not stated) | -7.44
CC(C)c1cc(CN(C)C(=O)C(C)N2CCc3ccccc3C2)no1 (configuration not stated) | 4.24
OC1CCN(c2ccc(CNc3nc4ccccc4o3)cc2F)CC1 | 0.833
Cc1nc(C)c(C(=O)N2CCc3cc(F)ccc3C2C)o1 (configuration not stated) | 10.5
c1cc(NC2CC3(CCN(Cc4cc[nH]n4)C3)C2)ncn1 (configuration not stated) | -4.71
CN(C)C(=O)CC1CC2(CCN(Cc3ccsc3)CC2)c2ccccc21 (configuration not stated) | 1.13
c1ccc2c(c1)CN(c1ncnc3sc4c(c13)CCNC4)CCO2 | 5.08
CCc1ncc2c(n1)CN(Cc1nc(-c3ccco3)oc1C)CC2 | 6.15
COc1ccc(CC(=O)N2Cc3nccn3CC(CN(C)C)C2)cc1 (configuration not stated) | -116
Cn1nc(C(=O)NC2CCCC2)cc1NC(=O)C1CC1 | 0.754
Cc1cc(NC(C)C(=O)NCc2ccccc2)nc(-c2ccncc2)n1 (configuration not stated) | 0.563
CCc1noc(C(C)N2CCN(CC(=O)N3CCOCC3)CC2)n1 (configuration not stated) | 6.01
O=C(c1cnn2ccccc12)N1CCCC(OCc2ccccn2)C1 (configuration not stated) | -3.74
Cc1occc1C(=O)N1CCOCC2(CCN(Cc3nccs3)C2)C1 (configuration not stated) | -6.34
COc1ccc(N2CCC(NC(=O)c3sccc3C)CC2)cc1 | -2.28
c1n[nH]cc1CCCN1CCC(OC2CCCCC2)CC1 | 2.97
Cc1ccc(NC(=O)c2ncc(C(N)=O)cc2Cl)cc1F | -3.53
O=C(NCc1nn(-c2ccccc2)c2c1CCC2)N1CCSCC1 | -4.89
N#CCCNC(=O)c1ccn(-c2ccc3ccccn23)n1 | 3.82
